Screens: PubChem, Sanford-Burnham Center for Chemical Genomics
Apaf1 activ = activators of human Apaf-1 apoptosome, primary screen, biochemical, DEVD-Rh110 fluorescence, uHTS; 330,000 compounds, 0.31% hits; Apaf-1 apoptosome caspase-3 activation; hits give low values; activity change, negative = activation, % at 20 µM;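 active means activity change at or below -40% at 20 µM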
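Assay system – biochemical Apaf-1 apoptosome reconstitution · Medium – 20 mM HEPES buffer, pH 7.5, containing CHAPS and BSA · Incubation – 30 min preincubation, 50 min reaction, room temperature · Measured by – Caspase-3-released Rh110 fluorescence, 540 nm emission, 480 nm excitation · Read-out – Caspase-3 cleavage activity downstream of Apaf-1 activation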
Rh110 interf act = Rh110 fluorescence interference by putative Apaf-1 activators, confirmation, artefact control for Apaf-1 activator project, biochemical, 20 µM | quenched caspase reaction, Ex480/Em540 | shares compounds with Apaf1 activ | fluorescence interference (activity change), % at 20 µM, hits read low | 980 tested, under 10 active;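 active means mean activity change at or below -40% when tested at 20 µM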
Apaf-1 act conf = Apaf-1 activators, single-dose retest, confirmation, biochemical, fluorescence, DEVD-Rh110, 20 µM | activity change, negative = activation, % at 20 µM | shares compounds with Apaf1 activ | 980 compounds, 5% hits | reconstituted apoptosome caspase-3 activity; hits give low values;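 active means mean activity change at or below -40%, meaning activation of 40% or more, at 20 µM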
Apaf1 act interf = fluorescence interference of Apaf-1 activator hits, dose response, artefact control for Apaf-1 activator project | shares compounds with Apaf1 activ | fluorescence interference counterscreen, Apaf-1 activator assay | EC50, µM | 55 tested, under 10 active | AID 588592, 2011; call rule not given here
A number is an active result. Not all results are given here.

CC1=NN(c2ccccc2)C(=O)C1 was read as Apaf1 activ inactive.
Screening c1ccc(C[C@H]2CNCCN2CCCCC2CCCCC2)cc1 returned Apaf1 activ inactive.
`O=C(NCC(c1ccco1)N1CCN(c2ccc(F)cc2)CC1)c1ccc2c(c1)OCO2` (stereo not drawn) gave Apaf1 activ -155, Rh110 interf act inactive and Apaf-1 act conf inactive.
`O=C(O)c1cccc(CN2C(=O)CSC2=O)c1` gave Apaf1 activ -52.2, Rh110 interf act inactive and Apaf-1 act conf inactive.
For CCCOc1ccc(N)cc1N the results were Apaf1 activ inactive.
`Nc1cc2nsnc2cc1Br` gave Apaf1 activ inactive.
COC(=O)C1=C(C)N(Cc2ccccc2)C(=NCC(C)C)N[C@H]1c1cccc(F)c1 was read as Apaf1 activ inactive.
For N#CCCn1[nH]c(-c2ccccc2)cc1=O the results were Apaf1 activ inactive.
For CCOc1ccc(C(=O)/C=C/Nc2ccc(S(=O)(=O)N=C(N)N)cc2)cc1 the results were Apaf1 activ -160, Rh110 interf act inactive, Apaf-1 act conf -74 and Apaf1 act interf inactive.
For COc1ccc(CCN(C)C(=O)c2ccc(COc3ccccc3)o2)cc1OC the results were Apaf1 activ inactive.
Cc1ccc(C)c(-n2ccnc2SCC(=O)O)c1 was read as Apaf1 activ -465, Rh110 interf act inactive and Apaf-1 act conf inactive.
Screening O=C(O)c1ccc(S(=O)(=O)/N=C2\C=C(Nc3ccccc3F)C(=O)c3ccccc32)cc1 returned Apaf1 activ inactive.
`CCN(CC)C(=O)C1CCCN(C(=O)Nc2ccc3nsnc3c2)C1` (stereo not drawn) gave Apaf1 activ inactive.
For CCN1CCCC1CNC(=O)c1cc2c(-c3ccc(Cl)cc3)nn(C)c2s1 (stereo not drawn) the results were Apaf1 activ inactive.
Cc1ccc(S(=O)(=O)/N=C2\C(=O)c3ccccc3C([O-])=C2n2cc[n+](CCC(C)C)c2)cc1 was read as Apaf1 activ inactive.
Screening COCCNC(=O)c1c[nH]c2ccc(S(=O)(=O)N(C)c3ccc(C)c(C)c3)cc2c1=O returned Apaf1 activ -68.0, Rh110 interf act inactive and Apaf-1 act conf inactive.
C#CCOCCOCCOCCNc1nc(N2CCN(C(=O)[C@H]([C@@H](C)CC)n3cc([C@@H](N)CO)nn3)CC2)nc(N2CCN(C(=O)[C@H](Cc3cc4ccccc4[nH]3)n3cc([C@@H](N)Cc4ccc(O)cc4)nn3)CC2)n1 was read as Apaf1 activ inactive.
`Cc1ccc(C(=O)NC(C(=O)Nc2ccccc2)c2ccccc2)cc1` (stereo not drawn) gave Apaf1 activ -55, Rh110 interf act inactive and Apaf-1 act conf inactive.
Screening O=C1c2ccccc2-c2nnc(-c3ccc(O)cc3)cc21 returned Apaf1 activ inactive.
CC(C)OCCCNC1=C(Cl)C(=O)c2ccccc2C1=O was read as Apaf1 activ inactive.
For O=C(NCCCN1CCc2ccccc2C1)C1CCN(c2nnc(-n3cccc3)s2)CC1 the results were Apaf1 activ inactive.
For CSc1ccccc1NC(=O)c1cc(S(=O)(=O)N(C)C)ccc1N1CCCC1 the results were Apaf1 activ inactive.
COc1cc2sc(-c3ccccc3OC)c(-c3ccc(OCCN4CCCCC4)cc3)c2cc1OC was read as Apaf1 activ inactive.
For CC1=NN(c2ccc(Cl)cc2)C(=O)C1C(c1cccc(O)c1)c1c(C)[nH]n(-c2ccc(Cl)cc2)c1=O (stereo not drawn) the results were Apaf1 activ inactive.
`CC(=O)c1ccc(-n2ccc(=O)cc2)cc1` gave Apaf1 activ -494, Rh110 interf act inactive and Apaf-1 act conf inactive.
O=C(Nc1ccc(-c2cccc(F)c2)cc1)C1CCCN(Cc2ccccn2)C1 (stereo not drawn) was read as Apaf1 activ inactive.
O=C1CC(=Nc2ccccc2)NN1c1ccccc1 was read as Apaf1 activ inactive.
`CC[C@@H](C)[C@@H]1CN([C@@H](C)CN2CCC[C@H]2CN2C(N)=NC[C@@H]2Cc2ccccc2)C(=N)N1CCc1ccc(Cl)c(Cl)c1` gave Apaf1 activ inactive.
